Measurements taken from ChEMBL document CHEMBL4130613, “Identification and Proposed Relative and Absolute Configurations of Niphimycins C-E from the Marine-Derived Streptomyces sp. IMB7-145 by Genomic Analysis” (J Nat Prod, 2018).
Values after ≈ are worked out from the molar mass of the structure shown. Active and inactive are the calls of the source. The rule behind the calls is not given here.

Key:
[1] = tested on: Staphylococcus epidermidis; experiment: Antibacterial activity against methicillin-resistant Staphylococcus epidermidis 12-8 after 18 hrs by agar dilution method; type: functional
Staphylococcus aureus [2] = experiment: Antibacterial activity against methicillin-resistant Staphylococcus aureus ATCC 33591 after 18 hrs by agar dilution method; type: functional
Staphylococcus aureus [3] = experiment: Antibacterial activity against methicillin-resistant Staphylococcus aureus 12-33 after 18 hrs by agar dilution method; type: functional
Enterococcus faecalis [4] = experiment: Antibacterial activity against vancomycin-resistant Enterococcus faecalis ATCC 51299 after 18 hrs by agar dilution method; type: functional
Enterococcus faecalis [5] = experiment: Antibacterial activity against vancomycin-resistant Enterococcus faecalis 09-9 after 18 hrs by agar dilution method; type: functional
Enterococcus faecium [6] = experiment: Antibacterial activity against vancomycin-resistant Enterococcus faecium ATCC 700221 after 18 hrs by agar dilution method; type: functional
Enterococcus faecium [7] = experiment: Antibacterial activity against vancomycin-resistant Enterococcus faecium 12-1 after 18 hrs by agar dilution method; type: functional
Candida albicans = experiment: Antifungal activity against Candida albicans ATCC 10231 after 18 hrs by agar dilution method; type: functional; conditions: ATCC 10231, 18 h
Escherichia coli [8] = experiment: Antibacterial activity against extended-spectrum beta-lactamase-negative Escherichia coli ATCC 25922 after 18 hrs by agar dilution method; type: functional; conditions: ATCC 25922, 18 h
Escherichia coli [9] = experiment: Antibacterial activity against extended-spectrum beta-lactamase-negative Escherichia coli 1515 after 18 hrs by agar dilution method; type: functional; conditions: Escherichia coli, 1515, 18 h
Escherichia coli [10] = experiment: Antibacterial activity against extended-spectrum beta-lactamase-negative Escherichia coli 12-14 after 18 hrs by agar dilution method; type: functional; conditions: 12-14, 18 h
Escherichia coli [11] = experiment: Antibacterial activity against extended-spectrum beta-lactamase-positive Escherichia coli 12-15 after 18 hrs by agar dilution method; type: functional; conditions: 12-15, 18 h
Klebsiella pneumoniae [12] = experiment: Antibacterial activity against extended-spectrum beta-lactamase-positive Klebsiella pneumoniae ATCC 700603 after 18 hrs by agar dilution method; type: functional; conditions: Klebsiella pneumoniae, 700603, 18 h
Klebsiella pneumoniae [13] = experiment: Antibacterial activity against extended-spectrum beta-lactamase-negative Klebsiella pneumoniae 7 after 18 hrs by agar dilution method; type: functional; conditions: Klebsiella pneumoniae, 7, 18 h
Klebsiella pneumoniae [14] = experiment: Antibacterial activity against NDM-1 positive Klebsiella pneumoniae ATCC BAA-2146 after 18 hrs by agar dilution method; type: functional; conditions: ATCC BAA-2146, 18 h
Klebsiella pneumoniae [15] = experiment: Antibacterial activity against extended-spectrum beta-lactamase-negative Klebsiella pneumoniae 12-4 after 18 hrs by agar dilution method; type: functional; conditions: 12-4, 18 h
Klebsiella pneumoniae [16] = experiment: Antibacterial activity against extended-spectrum beta-lactamase-positive Klebsiella pneumoniae 12-8 after 18 hrs by agar dilution method; type: functional; conditions: 12-8, 18 h
Pseudomonas aeruginosa [17] = experiment: Antibacterial activity against Pseudomonas aeruginosa ATCC 27853 after 18 hrs by agar dilution method; type: functional; conditions: ATCC 27853, 18 h
Pseudomonas aeruginosa [18] = experiment: Antibacterial activity against Pseudomonas aeruginosa PAO1 after 18 hrs by agar dilution method; type: functional; conditions: PAO1, 18 h
Pseudomonas aeruginosa [19] = experiment: Antibacterial activity against Pseudomonas aeruginosa 12-16 after 18 hrs by agar dilution method; type: functional; conditions: 12-16, 18 h
[20] = tested on: Acinetobacter calcoaceticus; experiment: Antibacterial activity against Acinetobacter calcoaceticus ATCC 19606 after 18 hrs by agar dilution method; type: functional; conditions: ATCC 19606, 18 h
Enterobacter cloacae = experiment: Antibacterial activity against Enterobacter cloacae ATCC 43560 after 18 hrs by agar dilution method; type: functional; conditions: ATCC 43560, 18 h
Klebsiella aerogenes = experiment: Antibacterial activity against Enterobacter aerogenes ATCC 13048 after 18 hrs by agar dilution method; type: functional; conditions: ATCC 13048, 18 h
Serratia marcescens = experiment: Antibacterial activity against Serratia marcescens ATCC 21074 after 18 hrs by agar dilution method; type: functional; conditions: ATCC 21074, 18 h
Morganella morganii = experiment: Antibacterial activity against Morganella morganii ATCC 25830 after 18 hrs by agar dilution method; type: functional; conditions: ATCC 25830, 18 h
Providencia rettgeri = experiment: Antibacterial activity against Providencia rettgeri ATCC 31052 after 18 hrs by agar dilution method; type: functional; conditions: ATCC 31052, 18 h
Proteus vulgaris = experiment: Antibacterial activity against Proteus vulgaris ATCC 29905 after 18 hrs by agar dilution method; type: functional; conditions: ATCC 29905, 18 h
Proteus mirabilis = experiment: Antibacterial activity against Proteus mirabilis 12-6 after 18 hrs by agar dilution method; type: functional; conditions: 12-6, 18 h
[21] = tested on: Stenotrophomonas maltophilia; experiment: Antibacterial activity against Stenotrophomonas maltophilia ATCC 13636 after 18 hrs by agar dilution method; type: functional; conditions: ATCC 13636, 18 h
Citrobacter freundii = experiment: Antibacterial activity against Citrobacter freundii ATCC 43864 after 18 hrs by agar dilution method; type: functional; conditions: ATCC 43864, 18 h
HeLa = experiment: Cytotoxicity against human HeLa cells after 48 hrs by SRB assay; type: functional, cell-based
Method in brief: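 HeLa human cervical carcinoma cells obtained from ATCC. Cytotoxicity was read by sulforhodamine B staining following an earlier published protocol, with doxorubicin hydrochloride as positive control. Values are reported as IC50.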

For CNC(=N)NCCC/C=C/CCC[C@H](C)C[C@H](C)[C@H]1OC(=O)[C@H](C)[C@H](O)/C=C/[C@H](C)[C@H](O)C[C@H](O)[C@H](C)[C@@H](O)CC[C@H](C)[C@H](O)C[C@]2(OC)O[C@H](C[C@@H](OC(=O)CC(=O)O)C[C@H](O)C[C@@H](O)[C@H](C)[C@H](O)/C=C/C=C/[C@@H]1C)C[C@H](O)[C@H]2O, the Activity [1] was “Active”, the Activity (Staphylococcus aureus [2]) was “Active” and the Activity (Staphylococcus aureus [3]) was “Active”. The Activity (Enterococcus faecalis [4]) was “Active”, the Activity (Enterococcus faecalis [5]) was “Active” and the Activity (Enterococcus faecium [6]) was “Active”. The Activity (Enterococcus faecium [7]) was “Active”, the MIC (Candida albicans) was 8 to 32 µg/mL (≈ 6.92 to 27.7 µM) and the MIC (Escherichia coli [8]) was greater than 64 µg/mL. It also gave an MIC (Escherichia coli [9]) greater than 64 µg/mL, an MIC (Escherichia coli [10]) greater than 64 µg/mL and an MIC (Escherichia coli [11]) greater than 64 µg/mL. The MIC (Klebsiella pneumoniae [12]) was greater than 64 µg/mL, the MIC (Klebsiella pneumoniae [13]) was greater than 64 µg/mL and the MIC (Klebsiella pneumoniae [14]) was greater than 64 µg/mL. It also gave an MIC (Klebsiella pneumoniae [15]) greater than 64 µg/mL, an MIC (Klebsiella pneumoniae [16]) greater than 64 µg/mL and an MIC (Pseudomonas aeruginosa [17]) greater than 64 µg/mL. It also gave an MIC (Pseudomonas aeruginosa [18]) greater than 64 µg/mL, an MIC (Pseudomonas aeruginosa [19]) greater than 64 µg/mL and an MIC [20] greater than 64 µg/mL. It also gave an MIC (Enterobacter cloacae) greater than 64 µg/mL, an MIC (Klebsiella aerogenes) greater than 64 µg/mL and an MIC (Serratia marcescens) greater than 64 µg/mL. For the same molecule, the MIC (Morganella morganii) was greater than 64 µg/mL, the MIC (Providencia rettgeri) was greater than 64 µg/mL and the MIC (Proteus vulgaris) was greater than 64 µg/mL. It also gave an MIC (Proteus mirabilis) greater than 64 µg/mL, an MIC [21] greater than 64 µg/mL and an MIC (Citrobacter freundii) greater than 64 µg/mL. It also gave an IC50 (HeLa) of 3 to 9 µM.

For CNC(=N)NCCC/C=C/CCC[C@H](C)C[C@H](C)[C@H]1OC(=O)[C@H](C)[C@H](O)/C=C/[C@H](C)[C@H](O)C[C@H](O)[C@H](C)[C@@H](O)CC[C@H](C)[C@H](O)C[C@]2(O)O[C@H](C[C@@H](O)C[C@H](OC(=O)CC(=O)O)C[C@@H](O)[C@H](C)[C@H](O)/C=C/C=C/[C@@H]1C)C[C@H](OC(=O)CC(=O)O)[C@H]2O, the Activity [1] was “Active”, the Activity (Staphylococcus aureus [2]) was “Active” and the Activity (Staphylococcus aureus [3]) was “Active”. For the same molecule, the Activity (Enterococcus faecalis [4]) was “Active”, the Activity (Enterococcus faecalis [5]) was “Active” and the Activity (Enterococcus faecium [6]) was “Active”. The Activity (Enterococcus faecium [7]) was “Active”, the MIC (Candida albicans) was 8 to 32 µg/mL (≈ 6.51 to 26 µM) and the MIC (Escherichia coli [8]) was greater than 64 µg/mL. The MIC (Escherichia coli [9]) was greater than 64 µg/mL, the MIC (Escherichia coli [10]) was greater than 64 µg/mL and the MIC (Escherichia coli [11]) was greater than 64 µg/mL. It also gave an MIC (Klebsiella pneumoniae [12]) greater than 64 µg/mL, an MIC (Klebsiella pneumoniae [13]) greater than 64 µg/mL and an MIC (Klebsiella pneumoniae [14]) greater than 64 µg/mL. It also gave an MIC (Klebsiella pneumoniae [15]) greater than 64 µg/mL, an MIC (Klebsiella pneumoniae [16]) greater than 64 µg/mL and an MIC (Pseudomonas aeruginosa [17]) greater than 64 µg/mL. It also gave an MIC (Pseudomonas aeruginosa [18]) greater than 64 µg/mL, an MIC (Pseudomonas aeruginosa [19]) greater than 64 µg/mL and an MIC [20] greater than 64 µg/mL. It also gave an MIC (Enterobacter cloacae) greater than 64 µg/mL, an MIC (Klebsiella aerogenes) greater than 64 µg/mL and an MIC (Serratia marcescens) greater than 64 µg/mL. It also gave an MIC (Morganella morganii) greater than 64 µg/mL, an MIC (Providencia rettgeri) greater than 64 µg/mL and an MIC (Proteus vulgaris) greater than 64 µg/mL. It also gave an MIC (Proteus mirabilis) greater than 64 µg/mL, an MIC [21] greater than 64 µg/mL and an MIC (Citrobacter freundii) greater than 64 µg/mL. For the same molecule, the IC50 (HeLa) was greater than 10 µM.

With CNC(=N)NCCC/C=C/CCC[C@H](C)C[C@H](C)[C@H]1OC(=O)[C@H](C)[C@H](O)/C=C/[C@H](C)[C@H](O)C[C@H](O)[C@H](C)[C@@H](O)CC[C@H](C)[C@H](O)CC(O)[C@H](O)[C@@H](O)C[C@H](O)C[C@@H](O)C[C@H](O)C[C@@H](O)[C@H](C)[C@H](O)/C=C/C=C/[C@@H]1C (stereo partly drawn) the Activity [1] was “Active”, the Activity (Staphylococcus aureus [2]) was “Active” and the Activity (Staphylococcus aureus [3]) was “Active”. The Activity (Enterococcus faecalis [4]) was “Active”, the Activity (Enterococcus faecalis [5]) was “Active” and the Activity (Enterococcus faecium [6]) was “Active”. For the same molecule, the Activity (Enterococcus faecium [7]) was “Active”, the MIC (Candida albicans) was 8 to 32 µg/mL (≈ 7.56 to 30.2 µM) and the MIC (Escherichia coli [8]) was greater than 64 µg/mL. It also gave an MIC (Escherichia coli [9]) greater than 64 µg/mL, an MIC (Escherichia coli [10]) greater than 64 µg/mL and an MIC (Escherichia coli [11]) greater than 64 µg/mL. The MIC (Klebsiella pneumoniae [12]) was greater than 64 µg/mL, the MIC (Klebsiella pneumoniae [13]) was greater than 64 µg/mL and the MIC (Klebsiella pneumoniae [14]) was greater than 64 µg/mL. It also gave an MIC (Klebsiella pneumoniae [15]) greater than 64 µg/mL, an MIC (Klebsiella pneumoniae [16]) greater than 64 µg/mL and an MIC (Pseudomonas aeruginosa [17]) greater than 64 µg/mL. For the same molecule, the MIC (Pseudomonas aeruginosa [18]) was greater than 64 µg/mL, the MIC (Pseudomonas aeruginosa [19]) was greater than 64 µg/mL and the MIC [20] was greater than 64 µg/mL. It also gave an MIC (Enterobacter cloacae) greater than 64 µg/mL, an MIC (Klebsiella aerogenes) greater than 64 µg/mL and an MIC (Serratia marcescens) greater than 64 µg/mL. The MIC (Morganella morganii) was greater than 64 µg/mL, the MIC (Providencia rettgeri) was greater than 64 µg/mL and the MIC (Proteus vulgaris) was greater than 64 µg/mL. For the same molecule, the MIC (Proteus mirabilis) was greater than 64 µg/mL, the MIC [21] was greater than 64 µg/mL and the MIC (Citrobacter freundii) was greater than 64 µg/mL. For the same molecule, the IC50 (HeLa) was greater than 10 µM.
